Data taken from ChEMBL document CHEMBL3045285, “Synthesis and insecticidal activities of novel anthranilic diamides containing modified N-pyridylpyrazoles” (2010).

What was measured:
Format in all cases: functional
[1] = tested on: Mythimna separata; assay: Insecticidal activity against fourth-instar larval stage of Mythimna separata (Oriental armyworm) in compound pretreated Zea mays L. Tangyu 10 leaves assessed as mortality at 200 mg/l at 25 +/-1 degC after 2 days
Summary of the method: (§1)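 Greenhouse-reared fourth-instar oriental armyworm larvae. Corn (Tangyu 10) leaves laid on moist filter paper in Petri dishes, sprayed with test solution (200 mg/L solution diluted in distilled water), then air-dried. Ten larvae per dish. Held at 25 ± 1 °C; mortality scored dead/alive 2 days post-treatment. Triplicate treatments, Abbott-corrected, 0–100 scale.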

[2] = tested on: Mythimna separata; assay: Insecticidal activity against fourth-instar larval stage of Mythimna separata (Oriental armyworm) in compound pretreated Zea mays L. Tangyu 10 leaves assessed as mortality at 100 mg/l at 25 +/-1 degC after 2 days; summary of the method: as §1
[3] = tested on: Mythimna separata; assay: Insecticidal activity against fourth-instar larval stage of Mythimna separata (Oriental armyworm) in compound pretreated Zea mays L. Tangyu 10 leaves assessed as mortality at 20 mg/l at 25 +/-1 degC after 2 days; summary of the method: as §1
[4] = tested on: Mythimna separata; assay: Insecticidal activity against fourth-instar larval stage of Mythimna separata (Oriental armyworm) in compound pretreated Zea mays L. Tangyu 10 leaves assessed as mortality at 50 mg/l at 25 +/-1 degC after 2 days; summary of the method: as §1
[5] = tested on: Plutella xylostella; assay: Insecticidal activity against second-instar larval stage of Plutella xylostella (diamondback moth) in cabbage leaves assessed as mortality at 20 mg/l at 25 +/-1 degC treated for 3 secs before larva infestation measured after 2 days by leaf-dip method; settings: 48 h
Summary of the method: (§2)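 Greenhouse-reared diamondback moth larvae tested by leaf-dip method at 25 ± 1 °C. Test solution made at 200 mg/L, then diluted with distilled water to working concentrations. Mortality scored dead/alive, corrected with Abbott's formula and expressed on a 0–100 scale.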

[6] = tested on: Plutella xylostella; assay: Insecticidal activity against second-instar larval stage of Plutella xylostella (diamondback moth) in cabbage leaves assessed as mortality at 10 mg/l at 25 +/-1 degC treated for 3 secs before larva infestation measured after 2 days by leaf-dip method; settings: 48 h; summary of the method: as §2
[7] = tested on: Mythimna separata; assay: Insecticidal activity against fourth-instar larval stage of Mythimna separata (Oriental armyworm) in compound pretreated Zea mays L. Tangyu 10 leaves assessed as mortality at 10 mg/l at 25 +/-1 degC after 2 days; summary of the method: as §1

SMILES	mortality at 200 µg/mL [1] [%]	mortality at 100 µg/mL [2] [%]	mortality at 20 µg/mL [3] [%]	mortality at 50 µg/mL [4] [%]	mortality at 20 µg/mL [5] [%]	mortality at 10 µg/mL [6] [%]	mortality at 10 µg/mL [7] [%]
CNC(=O)c1cc(Cl)cc(C)c1NC(=O)c1cc(CNS(C)(=O)=O)nn1-c1ncccc1Cl	100	60					
CNC(=O)c1cc(Cl)cc(C)c1NC(=O)c1cc(CNC(=O)c2ccccc2)nn1-c1ncccc1Cl	20						
CNC(=O)c1cc(Cl)cc(C)c1NC(=O)c1cc(CNC(C)=O)nn1-c1ncccc1Cl	100	100	0	100			
CNC(=O)c1cc(Cl)cc(C)c1NC(=O)c1cc(CN)nn1-c1ncccc1Cl	20						
CNC(=O)c1cc(Cl)cc(C)c1NC(=O)c1cc(C=O)nn1-c1ncccc1Cl	100	40					
CNC(=O)c1cc(Cl)cc(C)c1NC(=O)c1cc(CO)nn1-c1ncccc1Cl	100	100	60	100			
CNC(=O)c1cc(Cl)cc(C)c1NC(=O)c1cc(COC(=O)c2ccccc2)nn1-c1ncccc1Cl	100	100	40	100			
CNC(=O)c1cc(Cl)cc(C)c1NC(=O)c1cc(COC(=O)COC(C)=O)nn1-c1ncccc1Cl	100	100	40	100			
CNC(=O)c1cc(Cl)cc(C)c1NC(=O)c1cc(COC(=O)CCCCl)nn1-c1ncccc1Cl	100	100	60	100			
CNC(=O)c1cc(Cl)cc(C)c1NC(=O)c1cc(COC(=O)C(F)(F)F)nn1-c1ncccc1Cl	100	100	20	100			
CNC(=O)c1cc(Cl)cc(C)c1NC(=O)c1cc(COS(=O)(=O)c2ccc(C)cc2)nn1-c1ncccc1Cl	100	100	80	100			
CNC(=O)c1cc(Cl)cc(C)c1NC(=O)c1cc(COS(C)(=O)=O)nn1-c1ncccc1Cl	100	100	40	100			
CCCNC(=O)c1cccc(C)c1NC(=O)c1cc(COC(C)=O)nn1-c1ncccc1Cl	100	100	40	100			
CC(=O)OCc1cc(C(=O)Nc2c(C)cccc2C(=O)NC2CC2)n(-c2ncccc2Cl)n1	100	100	40	100			
CNC(=O)c1cccc(C)c1NC(=O)c1cc(COC(C)=O)nn1-c1ncccc1Cl	100	60					
CC(=O)OCc1cc(C(=O)Nc2c(C)cc(Cl)cc2C(=O)NCc2ccccc2)n(-c2ncccc2Cl)n1	100	100	40	100			
CONC(=O)c1cc(Cl)cc(C)c1NC(=O)c1cc(COC(C)=O)nn1-c1ncccc1Cl	100	0					
CCCCNC(=O)c1cc(C(=O)Nc2c(C)cc(Cl)cc2C(=O)NC)n(-c2ncccc2Cl)n1	100	100	20	100			
CNC(=O)c1cc(Cl)cc(C)c1NC(=O)c1cc(C(=O)NC2CCCCC2)nn1-c1ncccc1Cl	0						
CNC(=O)c1cc(Cl)cc(C)c1NC(=O)c1cc(C(=O)Nc2ccccc2)nn1-c1ncccc1Cl	100	100	0	100			
CNC(=O)c1cc(Cl)cc(C)c1NC(=O)c1cc(C(=O)NC(C)(C)C)nn1-c1ncccc1Cl	100	100	40	100			

SMILES	mortality at 200 µg/mL [1] [%]	mortality at 100 µg/mL [2] [%]	mortality at 20 µg/mL [3] [%]	mortality at 50 µg/mL [4] [%]	mortality at 20 µg/mL [5] [%]	mortality at 10 µg/mL [6] [%]	mortality at 10 µg/mL [7] [%]
CNC(=O)c1cc(Cl)cc(C)c1NC(=O)c1cc(C(=O)NC(C)C)nn1-c1ncccc1Cl	100	100	60	100			
CNC(=O)c1cc(Cl)cc(C)c1NC(=O)c1cc(C(=O)NCc2ccccc2)nn1-c1ncccc1Cl	100	100	20	100			
CCCCNC(=O)c1cc(Cl)cc(C)c1NC(=O)c1cc(C(=O)NC)nn1-c1ncccc1Cl	100	20					
CNC(=O)c1cc(C(=O)Nc2c(C)cc(Cl)cc2C(=O)NCc2ccccc2)n(-c2ncccc2Cl)n1	100	60					
CNC(=O)c1cc(C(=O)Nc2c(C)cc(Cl)cc2C(=O)NOC)n(-c2ncccc2Cl)n1	0						
CNC(=O)c1cc(C(=O)Nc2c(C)cc(Cl)cc2C(=O)NC2CC2)n(-c2ncccc2Cl)n1	100	100	100	100	50	0	20
CNC(=O)c1cc(C(=O)Nc2c(C)cc(Cl)cc2C(=O)NC(C)C)n(-c2ncccc2Cl)n1	100	60					
CNC(=O)c1cc(C(=O)Nc2c(C)cc(Cl)cc2C(=O)NC)n(-c2ncccc2Cl)n1	100	60					
CNC(=O)c1cc(Cl)cc(C)c1NC(=O)c1cc(C(=O)OC2CCCCC2)nn1-c1ncccc1Cl	100	40					
CNC(=O)c1cc(Cl)cc(C)c1NC(=O)c1cc(C(=O)OCc2ccccc2)nn1-c1ncccc1Cl	100	40					
CNC(=O)c1cc(Cl)cc(C)c1NC(=O)c1cc(C(=O)OC(C)C)nn1-c1ncccc1Cl	80						
CCOC(=O)c1cc(C(=O)Nc2c(C)cc(Cl)cc2C(=O)NCc2ccccc2)n(-c2ncccc2Cl)n1	20						
CCOC(=O)c1cc(C(=O)Nc2c(C)cccc2C(=O)NC(C)C)n(-c2ncccc2Cl)n1	100	100		60			
CCCNC(=O)c1cccc(C)c1NC(=O)c1cc(C(=O)OCC)nn1-c1ncccc1Cl	100	100		60			
CCCCOC(=O)c1cc(C(=O)Nc2c(C)cc(Cl)cc2C(=O)NC)n(-c2ncccc2Cl)n1	80						
CCOC(=O)c1cc(C(=O)Nc2c(C)cc(Cl)cc2C(=O)NC(C)C)n(-c2ncccc2Cl)n1	70						
CCOC(=O)c1cc(C(=O)Nc2c(C)cc(Cl)cc2C(=O)NC(C)(C)C)n(-c2ncccc2Cl)n1	100	100		70			
CCOC(=O)c1cc(C(=O)Nc2c(C)cc(Cl)cc2C(=O)NC2CC2)n(-c2ncccc2Cl)n1	100	100		80			
CCOC(=O)c1cc(C(=O)Nc2c(C)cc(Cl)cc2C(=O)NOC)n(-c2ncccc2Cl)n1	50						
CCOC(=O)c1cc(C(=O)Nc2c(C)cc(Cl)cc2C(=O)NC)n(-c2ncccc2Cl)n1	80						
